Measured values taken from ChEMBL document CHEMBL1152541, “Staurosporine tethered peptide ligands that target cAMP-dependent protein kinase (PKA): optimization and selectivity profiling” (Bioorg Med Chem, 2009).
Blank lines part the entries; values can stand above or below the compound they belong to. *1 amine or outer side, *2 acyl side, *3 side chain or, on linkers, in order; H or OH if unused. Where a SMILES comes first, the peptide text is derived from it. Bridges are numbered along the chain shown (N, C = ends). [ ]: non-standard residue; d: D form. The star is where a group is joined. Staurosporine = CO[C@@H]1[C@H](N(C)*)C[C@H]2O[C@]1(C)n1c3ccccc3c3c4c(c5c6ccccc6n2c5c31)C(=O)NC4; Suc = O=C(CCC(=O)[*:2])[*:1]; Dap = NC[C@H](N)C(=O)O; βAla = NCCC(=O)O

Assays:
[1] = biological target: Phosphatidylinositol 4,5-bisphosphate 3-kinase catalytic subunit gamma isoform (Homo sapiens) (UniProt P48736); assay: Ratio of staurosporine to compound binding affinity to PI3Kgamma in presence of DTT
Phosphatidylinositol 4,5-bisphosphate 3-kinase catalytic subunit gamma isoform (Homo sapiens), sequence (P48736 whole entry, looked up, canonical isoform): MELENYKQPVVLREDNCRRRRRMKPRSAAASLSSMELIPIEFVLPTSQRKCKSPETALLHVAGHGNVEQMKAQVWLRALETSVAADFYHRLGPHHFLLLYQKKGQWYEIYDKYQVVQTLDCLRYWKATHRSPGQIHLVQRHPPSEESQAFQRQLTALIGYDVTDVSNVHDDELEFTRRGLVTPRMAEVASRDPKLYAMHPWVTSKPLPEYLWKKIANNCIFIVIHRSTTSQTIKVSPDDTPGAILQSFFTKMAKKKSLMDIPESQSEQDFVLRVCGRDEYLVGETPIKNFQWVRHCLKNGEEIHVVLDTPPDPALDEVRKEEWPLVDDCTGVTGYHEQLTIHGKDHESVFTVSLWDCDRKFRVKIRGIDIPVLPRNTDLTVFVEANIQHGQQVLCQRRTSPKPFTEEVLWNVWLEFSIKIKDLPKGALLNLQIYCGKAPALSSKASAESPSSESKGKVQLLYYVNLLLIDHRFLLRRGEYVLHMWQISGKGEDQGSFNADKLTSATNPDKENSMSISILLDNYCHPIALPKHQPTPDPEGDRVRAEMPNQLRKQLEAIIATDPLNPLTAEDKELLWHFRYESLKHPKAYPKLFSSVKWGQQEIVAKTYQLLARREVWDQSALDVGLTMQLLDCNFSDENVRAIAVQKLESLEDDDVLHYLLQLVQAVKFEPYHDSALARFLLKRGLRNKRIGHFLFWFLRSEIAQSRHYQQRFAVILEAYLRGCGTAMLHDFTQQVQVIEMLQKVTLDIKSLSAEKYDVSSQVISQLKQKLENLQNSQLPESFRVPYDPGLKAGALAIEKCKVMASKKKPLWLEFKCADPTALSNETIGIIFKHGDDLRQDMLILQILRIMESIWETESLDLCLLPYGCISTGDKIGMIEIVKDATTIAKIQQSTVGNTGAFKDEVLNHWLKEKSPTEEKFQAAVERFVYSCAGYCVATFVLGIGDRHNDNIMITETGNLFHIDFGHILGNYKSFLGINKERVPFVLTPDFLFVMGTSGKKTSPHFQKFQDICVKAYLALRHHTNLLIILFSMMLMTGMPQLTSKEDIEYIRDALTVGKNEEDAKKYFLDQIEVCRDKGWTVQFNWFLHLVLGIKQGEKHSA

[2] = biological target: Glycogen synthase kinase-3 beta (Homo sapiens) (UniProt P49841); assay: Binding affinity to human GSK3-beta at 200 nM by cell-based competition binding assay relative to control in presence of DTT
Glycogen synthase kinase-3 beta (Homo sapiens), sequence (P49841 whole entry, looked up): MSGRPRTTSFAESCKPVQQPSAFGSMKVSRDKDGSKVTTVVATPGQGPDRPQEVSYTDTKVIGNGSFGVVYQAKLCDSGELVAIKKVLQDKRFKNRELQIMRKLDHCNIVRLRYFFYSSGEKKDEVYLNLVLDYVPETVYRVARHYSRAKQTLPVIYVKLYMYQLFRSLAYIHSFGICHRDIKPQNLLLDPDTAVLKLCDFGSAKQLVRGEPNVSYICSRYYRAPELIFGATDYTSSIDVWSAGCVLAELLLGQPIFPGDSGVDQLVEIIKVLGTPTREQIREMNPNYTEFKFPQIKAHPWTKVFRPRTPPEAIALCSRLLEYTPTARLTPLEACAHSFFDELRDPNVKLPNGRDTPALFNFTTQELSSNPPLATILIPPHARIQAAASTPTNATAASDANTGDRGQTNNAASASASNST
Summary of the method: (§1)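 Commercial (Ambit) competitive kinase-binding panel of 90 kinases measured the binding profile. Run under reducing conditions of 7.5 mM DTT. Binding is expressed relative to control.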

[3] = biological target: Mitogen-activated protein kinase 3 (Homo sapiens) (UniProt P27361); assay: Binding affinity to human ERK1 at 200 nM by cell-based competition binding assay relative to control in presence of DTT; summary of the method: as §1
Mitogen-activated protein kinase 3 (Homo sapiens), sequence (P27361 whole entry): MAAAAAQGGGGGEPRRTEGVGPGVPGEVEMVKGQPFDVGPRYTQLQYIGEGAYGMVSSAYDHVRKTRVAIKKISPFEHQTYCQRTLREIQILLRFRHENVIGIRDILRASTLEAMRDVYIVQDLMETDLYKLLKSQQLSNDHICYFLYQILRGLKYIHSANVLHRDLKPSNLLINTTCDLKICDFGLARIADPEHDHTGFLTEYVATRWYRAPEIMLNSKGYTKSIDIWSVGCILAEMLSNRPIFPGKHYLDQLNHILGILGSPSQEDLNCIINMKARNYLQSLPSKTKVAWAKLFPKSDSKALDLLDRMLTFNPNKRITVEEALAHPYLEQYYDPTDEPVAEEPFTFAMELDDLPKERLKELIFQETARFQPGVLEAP

[4] = biological target: Mitogen-activated protein kinase 9 (Homo sapiens) (UniProt P45984); assay: Binding affinity to human JNK2 at 200 nM by cell-based competition binding assay relative to control in presence of DTT
Mitogen-activated protein kinase 9 (Homo sapiens), sequence (P45984 whole entry, looked up): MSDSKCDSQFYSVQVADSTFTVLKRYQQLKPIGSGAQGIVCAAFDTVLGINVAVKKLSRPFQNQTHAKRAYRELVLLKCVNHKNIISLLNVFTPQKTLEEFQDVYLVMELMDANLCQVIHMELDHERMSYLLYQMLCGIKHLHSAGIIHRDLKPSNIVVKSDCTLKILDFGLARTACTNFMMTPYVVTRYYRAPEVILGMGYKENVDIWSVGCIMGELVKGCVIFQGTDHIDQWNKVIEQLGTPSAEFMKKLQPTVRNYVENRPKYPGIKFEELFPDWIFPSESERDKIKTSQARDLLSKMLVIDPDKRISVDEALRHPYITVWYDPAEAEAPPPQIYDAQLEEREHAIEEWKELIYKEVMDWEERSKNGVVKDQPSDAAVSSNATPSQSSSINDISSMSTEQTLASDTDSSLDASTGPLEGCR
Summary of the method: (§2)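 Competition binding screen (Ambit) across a panel of 90 kinases, scoring test ligand displacement of each kinase's binding relative to control. The screen ran under reducing conditions with 7.5 mM DTT.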

[5] = biological target: Receptor tyrosine-protein kinase erbB-4 (Homo sapiens) (UniProt Q15303); assay: Binding affinity to human ERBB4 at 50 nM by cell-based competition binding assay relative to control in presence of DTT; summary of the method: as §1
[6] = biological target: High affinity nerve growth factor receptor (Homo sapiens) (UniProt P04629); assay: Binding affinity to human TRKA at 50 nM by cell-based competition binding assay relative to control in presence of DTT
High affinity nerve growth factor receptor (Homo sapiens), sequence (P04629 33-796 limits assumed): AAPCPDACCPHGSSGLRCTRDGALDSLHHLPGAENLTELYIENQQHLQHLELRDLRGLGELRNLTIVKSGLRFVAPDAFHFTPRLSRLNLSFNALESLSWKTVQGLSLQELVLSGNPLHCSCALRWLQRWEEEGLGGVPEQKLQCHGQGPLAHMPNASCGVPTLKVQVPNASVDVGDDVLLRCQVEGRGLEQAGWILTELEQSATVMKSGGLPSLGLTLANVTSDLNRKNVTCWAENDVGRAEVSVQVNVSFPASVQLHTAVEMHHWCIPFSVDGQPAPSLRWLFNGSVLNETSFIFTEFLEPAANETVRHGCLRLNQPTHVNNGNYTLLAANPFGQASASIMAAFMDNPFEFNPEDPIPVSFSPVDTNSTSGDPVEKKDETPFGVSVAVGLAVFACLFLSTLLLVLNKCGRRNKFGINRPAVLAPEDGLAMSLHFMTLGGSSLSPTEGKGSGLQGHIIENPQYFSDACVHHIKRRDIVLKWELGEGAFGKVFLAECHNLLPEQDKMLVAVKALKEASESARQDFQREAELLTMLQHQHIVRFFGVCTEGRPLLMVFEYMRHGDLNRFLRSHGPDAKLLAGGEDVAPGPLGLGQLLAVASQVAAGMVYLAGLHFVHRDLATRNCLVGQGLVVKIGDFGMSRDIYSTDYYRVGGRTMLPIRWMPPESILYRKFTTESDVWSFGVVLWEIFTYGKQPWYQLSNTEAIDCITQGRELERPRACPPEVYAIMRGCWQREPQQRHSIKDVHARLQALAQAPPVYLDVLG

[7] = biological target: Mitogen-activated protein kinase 10 (Homo sapiens) (UniProt P53779); assay: Binding affinity to human JNK3 at 50 nM by cell-based competition binding assay relative to control in presence of DTT; summary of the method: as §2
Mitogen-activated protein kinase 10 (Homo sapiens), sequence (P53779 whole entry): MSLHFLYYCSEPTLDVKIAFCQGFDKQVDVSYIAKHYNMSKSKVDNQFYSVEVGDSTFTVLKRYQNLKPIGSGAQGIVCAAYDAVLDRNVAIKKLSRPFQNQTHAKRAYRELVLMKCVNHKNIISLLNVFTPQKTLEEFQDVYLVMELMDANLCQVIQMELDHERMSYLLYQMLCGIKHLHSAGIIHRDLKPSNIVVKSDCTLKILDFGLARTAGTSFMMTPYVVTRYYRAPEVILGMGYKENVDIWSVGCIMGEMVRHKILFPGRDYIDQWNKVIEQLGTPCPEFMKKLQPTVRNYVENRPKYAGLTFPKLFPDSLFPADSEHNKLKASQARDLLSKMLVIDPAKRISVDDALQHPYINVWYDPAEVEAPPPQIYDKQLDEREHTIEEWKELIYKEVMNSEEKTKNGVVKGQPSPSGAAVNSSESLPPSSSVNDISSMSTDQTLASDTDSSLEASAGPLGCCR

[8] = tested on: Mast/stem cell growth factor receptor Kit (Homo sapiens), P10721 [V559D,T670I]; assay: Binding affinity to human KIT V559D,T670I mutant at 50 nM by cell-based competition binding assay relative to control in presence of DTT; summary of the method: as §2
Mast/stem cell growth factor receptor Kit (Homo sapiens), P10721 [V559D,T670I], sequence (P10721 whole entry V559D/T670I): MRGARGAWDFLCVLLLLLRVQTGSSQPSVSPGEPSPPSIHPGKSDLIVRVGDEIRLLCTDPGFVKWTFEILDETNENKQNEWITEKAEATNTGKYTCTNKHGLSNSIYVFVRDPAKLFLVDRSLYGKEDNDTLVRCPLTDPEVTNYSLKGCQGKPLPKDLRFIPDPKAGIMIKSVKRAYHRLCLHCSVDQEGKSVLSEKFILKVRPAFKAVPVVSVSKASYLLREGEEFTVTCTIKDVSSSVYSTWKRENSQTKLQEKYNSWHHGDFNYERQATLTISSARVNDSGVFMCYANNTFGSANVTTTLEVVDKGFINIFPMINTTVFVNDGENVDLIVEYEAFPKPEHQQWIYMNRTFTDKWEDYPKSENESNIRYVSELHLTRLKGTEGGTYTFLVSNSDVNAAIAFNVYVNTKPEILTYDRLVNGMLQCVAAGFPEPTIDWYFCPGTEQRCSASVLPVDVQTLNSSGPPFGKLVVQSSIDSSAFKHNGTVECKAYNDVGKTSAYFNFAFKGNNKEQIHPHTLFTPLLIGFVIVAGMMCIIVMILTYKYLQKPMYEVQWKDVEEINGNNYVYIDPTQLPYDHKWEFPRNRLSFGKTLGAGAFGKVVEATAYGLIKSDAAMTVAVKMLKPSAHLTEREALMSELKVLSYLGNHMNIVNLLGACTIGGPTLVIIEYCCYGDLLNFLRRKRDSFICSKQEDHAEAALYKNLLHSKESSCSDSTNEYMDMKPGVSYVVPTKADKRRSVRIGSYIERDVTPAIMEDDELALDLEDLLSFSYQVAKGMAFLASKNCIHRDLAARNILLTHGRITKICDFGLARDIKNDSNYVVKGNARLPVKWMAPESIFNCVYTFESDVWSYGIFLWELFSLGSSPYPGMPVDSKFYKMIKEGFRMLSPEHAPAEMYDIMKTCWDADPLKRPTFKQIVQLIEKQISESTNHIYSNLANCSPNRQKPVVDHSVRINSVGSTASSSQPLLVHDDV

[9] = biological target: T1, Bone morphogenetic protein receptor type-2 (Homo sapiens) (UniProt Q13873); assay: Binding affinity to human BMPR2 at 50 nM by cell-based competition binding assay relative to control in presence of DTT
T1 sequence (whole entry): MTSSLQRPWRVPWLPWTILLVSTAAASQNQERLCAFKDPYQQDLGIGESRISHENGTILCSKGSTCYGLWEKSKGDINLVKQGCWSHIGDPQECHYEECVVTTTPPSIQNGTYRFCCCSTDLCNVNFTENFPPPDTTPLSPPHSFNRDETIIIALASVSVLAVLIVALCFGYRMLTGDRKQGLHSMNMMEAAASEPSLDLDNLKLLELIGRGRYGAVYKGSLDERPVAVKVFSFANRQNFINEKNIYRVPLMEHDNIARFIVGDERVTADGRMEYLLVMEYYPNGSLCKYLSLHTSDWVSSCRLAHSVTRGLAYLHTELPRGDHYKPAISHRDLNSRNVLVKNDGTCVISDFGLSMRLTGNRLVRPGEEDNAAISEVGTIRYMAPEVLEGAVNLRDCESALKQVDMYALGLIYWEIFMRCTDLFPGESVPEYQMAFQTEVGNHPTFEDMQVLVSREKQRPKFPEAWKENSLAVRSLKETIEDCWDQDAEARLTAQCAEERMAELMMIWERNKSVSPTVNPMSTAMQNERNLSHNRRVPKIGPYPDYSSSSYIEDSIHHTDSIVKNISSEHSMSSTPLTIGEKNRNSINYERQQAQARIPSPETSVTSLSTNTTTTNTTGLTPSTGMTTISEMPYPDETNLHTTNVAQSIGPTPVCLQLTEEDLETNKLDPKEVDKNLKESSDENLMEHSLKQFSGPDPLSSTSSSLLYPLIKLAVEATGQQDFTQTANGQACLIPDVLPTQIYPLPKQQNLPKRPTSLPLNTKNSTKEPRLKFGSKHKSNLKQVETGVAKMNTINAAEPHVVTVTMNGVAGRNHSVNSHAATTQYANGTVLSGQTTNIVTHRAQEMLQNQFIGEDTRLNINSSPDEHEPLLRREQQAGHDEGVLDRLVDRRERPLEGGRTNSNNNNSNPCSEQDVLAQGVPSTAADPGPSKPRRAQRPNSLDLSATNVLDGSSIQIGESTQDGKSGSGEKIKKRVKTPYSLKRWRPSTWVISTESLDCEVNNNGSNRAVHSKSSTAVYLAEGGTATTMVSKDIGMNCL
Summary of the method: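 Kinase binding profiling ran on a commercial (Ambit) competitive binding screen against a panel of 90 kinases. The screen used reducing conditions with 7.5 mM DTT. To withstand the DTT, the bivalent ligand was tested as its amide isostere, with the disulfide replaced. A staurosporine derivative carrying a 3 β-alanine linker was run as the reference compound.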

[10] = biological target: Serine/threonine-protein kinase PLK1 (Homo sapiens) (UniProt P53350); assay: Binding affinity to human PLK1 at 50 nM by cell-based competition binding assay relative to control in presence of DTT
[11] = biological target: Insulin-like growth factor 1 receptor (Homo sapiens) (UniProt P08069); assay: Binding affinity to human IGF1R at 50 nM by cell-based competition binding assay relative to control in presence of DTT; summary of the method: as §2
[12] = biological target: T2, Protein kinase C epsilon type (Homo sapiens) (UniProt Q02156); assay: Binding affinity to human PRKCepsilon at 50 nM by cell-based competition binding assay relative to control in presence of DTT
T2 sequence (whole entry): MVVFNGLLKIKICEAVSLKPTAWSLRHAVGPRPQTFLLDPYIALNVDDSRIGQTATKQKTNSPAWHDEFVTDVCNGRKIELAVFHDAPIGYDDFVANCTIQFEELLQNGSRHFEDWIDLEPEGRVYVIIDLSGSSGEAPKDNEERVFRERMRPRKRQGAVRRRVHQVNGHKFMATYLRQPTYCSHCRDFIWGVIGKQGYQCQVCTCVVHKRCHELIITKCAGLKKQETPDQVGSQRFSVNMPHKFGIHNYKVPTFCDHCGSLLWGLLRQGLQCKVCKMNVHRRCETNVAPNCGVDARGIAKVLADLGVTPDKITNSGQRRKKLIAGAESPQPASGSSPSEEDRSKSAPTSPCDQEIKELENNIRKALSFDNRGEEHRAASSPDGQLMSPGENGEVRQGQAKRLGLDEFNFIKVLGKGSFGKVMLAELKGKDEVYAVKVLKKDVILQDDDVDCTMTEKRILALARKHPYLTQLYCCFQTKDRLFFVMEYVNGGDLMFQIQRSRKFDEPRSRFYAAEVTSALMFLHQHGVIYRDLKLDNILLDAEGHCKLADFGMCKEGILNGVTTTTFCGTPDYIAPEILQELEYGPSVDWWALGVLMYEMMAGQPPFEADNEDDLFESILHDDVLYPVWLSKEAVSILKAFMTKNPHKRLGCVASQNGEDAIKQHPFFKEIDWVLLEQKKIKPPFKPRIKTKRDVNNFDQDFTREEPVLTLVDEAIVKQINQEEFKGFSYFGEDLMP

Selectivity ratio [1]: 6
SMILES: CO[C@@H]1[C@H](N(C)C(=O)CCC(=O)NCCC(=O)NCCC(=O)NCCC(N)=O)C[C@H]2O[C@]1(C)n1c3ccccc3c3c4c(c5c6ccccc6n2c5c31)C(=O)NC4

Activity [2]: 100%
Activity [3]: 100%
Activity [4]: 89%
SMILES: CO[C@@H]1[C@H](N(C)C(=O)CCC(=O)NCCC(=O)NCCC(=O)NCCC(=O)NCCC(=O)NCCC(=O)NCCC(=O)NCCC(=O)N[C@H]2CSSC[C@@H](C(=O)NCC(N)=O)NC(=O)CNC(=O)[C@H](Cc3ccccc3)NC(=O)[C@H](C(C)C)NC(=O)[C@H](CCCNC(=N)N)NC(=O)[C@H](Cc3ccccc3)NC(=O)[C@H](C(C)C)NC2=O)C[C@H]2O[C@]1(C)n1c3ccccc3c3c4c(c5c6ccccc6n2c5c31)C(=O)NC4 ({Staurosporine-Suc-βAla-βAla-βAla-βAla-βAla-βAla-βAla}-CVFRVFGCG-NH2; disulfide 1-8)

Activity [5]: 100%
Activity [6]: 98%
Activity [7]: 85%
Activity [8]: 59%
Activity [9]: 99%
Activity [10]: 100%
Activity [11]: 100%
Activity [12]: 0%
SMILES: CO[C@@H]1[C@H](N(C)C(=O)CCC(=O)NCCC(=O)NCCC(=O)NCCC(=O)NCCC(=O)NCCC(=O)NCCC(=O)NCCC(=O)N[C@H]2CNC(=O)C[C@@H](C(N)=O)NC(=O)CNC(=O)[C@H](Cc3ccccc3)NC(=O)[C@H](C(C)C)NC(=O)[C@H](CCCNC(=N)N)NC(=O)[C@H](Cc3ccccc3)NC(=O)[C@H](C(C)C)NC2=O)C[C@H]2O[C@]1(C)n1c3ccccc3c3c4c(c5c6ccccc6n2c5c31)C(=O)NC4 ({Staurosporine-Suc-βAla-βAla-βAla-βAla-βAla-βAla-βAla}-[Dap]VFRVFGD-NH2; lactam 1-8)
